These results are taken from ChEMBL document CHEMBL2069261, “Click-based synthesis of triazolobithiazole ΔF508-CFTR correctors for cystic fibrosis” (Bioorg Med Chem, 2012).

The nature of series [1]: Lipophilicity, log P of the compound. Conditions: octanol/water. The class given is physicochemical. A digest of the protocol: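 LogP was estimated from HPLC retention times. The capacity factor was calculated and correlated to logP values.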
The target in series [2] is Cystic fibrosis transmembrane conductance regulator (Homo sapiens, UniProt P13569, F508DEL). The experiment in a line: (§1) Corrector activity at human CFTR deltaF508 mutant expressed in FRT cells stimulated forskolin and potentiator genistein with assessed as iodide influx incubated for 24 hrs. In kind it is cell-based. A digest of the protocol: (§2)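 Epithelial cells co-expressing ΔF508-CFTR and a fluorescent halide sensor were treated with compound for 24 h across a dose range. They were then stimulated with forskolin (cAMP agonist) plus genistein (potentiator), and I⁻ influx was read from the sensor. Vmax and EC50 were taken from the dose-response curves. n=4, with S.E. reported.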
Cystic fibrosis transmembrane conductance regulator, sequence (P13569 as listed by the source): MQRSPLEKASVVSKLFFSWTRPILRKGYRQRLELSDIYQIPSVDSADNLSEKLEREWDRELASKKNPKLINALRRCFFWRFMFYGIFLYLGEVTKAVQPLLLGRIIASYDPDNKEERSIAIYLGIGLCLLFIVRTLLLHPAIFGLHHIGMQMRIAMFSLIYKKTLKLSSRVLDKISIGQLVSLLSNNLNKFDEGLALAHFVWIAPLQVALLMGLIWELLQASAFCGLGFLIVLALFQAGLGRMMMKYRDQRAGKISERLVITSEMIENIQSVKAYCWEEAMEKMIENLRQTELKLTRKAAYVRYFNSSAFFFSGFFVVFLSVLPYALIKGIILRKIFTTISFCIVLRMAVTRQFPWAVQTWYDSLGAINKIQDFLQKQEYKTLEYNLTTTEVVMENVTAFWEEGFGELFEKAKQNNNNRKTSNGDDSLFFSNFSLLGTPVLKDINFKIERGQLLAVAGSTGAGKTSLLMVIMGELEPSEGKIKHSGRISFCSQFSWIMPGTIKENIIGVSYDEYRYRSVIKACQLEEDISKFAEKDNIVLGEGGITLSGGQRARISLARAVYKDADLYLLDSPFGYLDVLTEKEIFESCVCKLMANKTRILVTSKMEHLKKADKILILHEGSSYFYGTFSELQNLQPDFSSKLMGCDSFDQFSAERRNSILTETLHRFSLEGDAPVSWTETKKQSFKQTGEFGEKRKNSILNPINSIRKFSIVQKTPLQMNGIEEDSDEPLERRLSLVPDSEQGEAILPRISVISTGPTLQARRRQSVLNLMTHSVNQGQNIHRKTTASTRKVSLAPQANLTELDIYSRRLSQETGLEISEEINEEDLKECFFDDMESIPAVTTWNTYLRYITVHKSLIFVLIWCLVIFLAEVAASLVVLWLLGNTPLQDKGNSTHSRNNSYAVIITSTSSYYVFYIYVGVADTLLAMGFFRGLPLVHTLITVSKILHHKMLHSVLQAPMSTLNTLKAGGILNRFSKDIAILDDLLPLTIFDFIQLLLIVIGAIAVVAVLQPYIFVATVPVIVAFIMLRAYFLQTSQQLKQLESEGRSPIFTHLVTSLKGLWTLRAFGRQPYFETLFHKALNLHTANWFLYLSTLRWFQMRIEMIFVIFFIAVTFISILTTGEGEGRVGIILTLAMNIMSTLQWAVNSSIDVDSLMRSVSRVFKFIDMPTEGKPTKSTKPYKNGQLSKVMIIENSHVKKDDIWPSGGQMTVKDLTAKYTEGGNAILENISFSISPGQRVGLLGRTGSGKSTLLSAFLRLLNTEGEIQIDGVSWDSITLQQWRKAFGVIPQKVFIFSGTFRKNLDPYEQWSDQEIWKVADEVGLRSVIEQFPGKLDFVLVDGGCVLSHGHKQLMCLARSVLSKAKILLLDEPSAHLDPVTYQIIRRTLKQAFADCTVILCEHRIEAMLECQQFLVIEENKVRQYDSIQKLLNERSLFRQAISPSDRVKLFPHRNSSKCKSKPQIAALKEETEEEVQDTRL

Series [3] deals with Cystic fibrosis transmembrane conductance regulator (Homo sapiens), P13569 [F508del]. The description is as §1. The class given is cell-based. A digest of the protocol: as §2
Cystic fibrosis transmembrane conductance regulator (Homo sapiens), P13569 [F508del], sequence (P13569 as listed by the source): as above

Activity calls are given as the source filed them. No cut-off for these calls is given here.

Turning to `COc1ccc(Cl)cc1Nc1nc(-c2sc(NC(=O)C(C)(C)C)nc2C)c(-n2cc(CO)nn2)s1`, the log partition coefficient (logP) in series [1] (read-out: logP) is 4.8. For the same compound, in series [2], the EC50 turned out to be 1.6 µM.
Turning to `CNc1nc(-c2sc(NC(=O)C(C)(C)C)nc2C)c(-n2cc(-c3ccccc3)nn2)s1`, the concentration for a half-maximal effect (EC50) in series [2] was 4.9 µM.
On to `COC(=O)c1cn(-c2sc(Nc3cc(Cl)ccc3OC)nc2-c2sc(NC(=O)C(C)(C)C)nc2C)nn1`, for which the log partition coefficient (logP) in series [1] (read-out: logP) was 4.8. The concentration for a half-maximal effect (EC50) in series [2] was 4.6 µM.
For the compound `COc1ccc(Cl)cc1Nc1nc(-c2sc(NC(=O)C(C)(C)C)nc2C)c(-n2cc(-c3ccccc3)nn2)s1`, in series [2], the concentration for a half-maximal effect (EC50) turned out to be 0.14 µM.
Compound `COc1ccc(Cl)cc1Nc1nc(-c2sc(NC(=O)c3ccccc3)nc2C)cs1` returned a logP in series [1] of 5.96. Besides, the outcome in series [3] was Active.
With `COc1ccc(Cl)cc1Nc1nc(-c2sc(NC(=O)C(C)(C)C)nc2C)c(-n2cc(C(=O)O)nn2)s1`, the lipophilicity (logP) in series [1] (read-out: logP) is 4.8.
In the case of `Cc1nc(NC(=O)C(C)(C)C)sc1-c1nc(N)sc1-n1cc(-c2ccccc2)nn1`, the EC50 in series [2] was found to be 1.5 µM.

For orientation: logP means a log measure of how a compound divides between an organic and an aqueous phase. Broadly, the EC50 is the concentration giving half of the maximal effect.
